In ChEMBL document CHEMBL1157621, “Synthesis, biological activity, and molecular modeling studies of 1H-1,2,3-triazole derivatives of carbohydrates as alpha-glucosidases inhibitors” (J Med Chem, 2010):
Active and inactive are the calls of the source.

How the values were obtained:
[1] = target: Alpha-glucosidase MAL12 (Saccharomyces cerevisiae S288c) (UniProt P53341); assay: Inhibition of yeast alpha-glucosidase MAL12 assessed as inhibition of p-nitrophenol release at 500 uM by spectrophotometry relative to control
Chain of Alpha-glucosidase MAL12 (Saccharomyces cerevisiae S288c) (P53341 whole entry, the tested form may be a part): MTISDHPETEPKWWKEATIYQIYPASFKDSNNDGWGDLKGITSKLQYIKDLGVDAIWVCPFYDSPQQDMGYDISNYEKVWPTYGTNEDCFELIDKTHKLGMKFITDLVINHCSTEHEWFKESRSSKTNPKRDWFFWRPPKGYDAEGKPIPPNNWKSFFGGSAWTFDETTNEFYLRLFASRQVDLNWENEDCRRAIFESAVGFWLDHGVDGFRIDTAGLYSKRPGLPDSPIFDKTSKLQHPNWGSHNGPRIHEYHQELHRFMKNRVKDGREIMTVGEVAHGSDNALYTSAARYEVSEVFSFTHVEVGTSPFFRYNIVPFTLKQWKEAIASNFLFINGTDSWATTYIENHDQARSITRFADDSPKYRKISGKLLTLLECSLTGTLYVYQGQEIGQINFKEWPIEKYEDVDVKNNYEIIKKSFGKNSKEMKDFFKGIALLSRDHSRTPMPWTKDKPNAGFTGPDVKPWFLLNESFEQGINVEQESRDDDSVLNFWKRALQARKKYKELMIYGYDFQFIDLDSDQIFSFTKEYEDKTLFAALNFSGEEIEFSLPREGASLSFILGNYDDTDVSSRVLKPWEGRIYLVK
Outline: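 Baker's yeast maltase, with p-nitrophenyl-α-D-glucopyranoside as substrate. Released p-nitrophenol was read at 405 nm. Compounds were screened at a fixed 500 μM, and activity was expressed as percent inhibition relative to a no-inhibitor control assay. Acarbose served as comparator.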

[2] = target: Alpha-glucosidase MAL12 (Saccharomyces cerevisiae S288c, UniProt P53341); assay: Inhibition of yeast alpha-glucosidase MAL12 assessed as inhibition of p-nitrophenol release by spectrophotometry
Chain of Alpha-glucosidase MAL12 (P53341 whole entry): as the sequence (P53341 whole entry, the tested form may be a part) above
Outline: (§1)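 Yeast maltase activity was followed by p-nitrophenol release from p-nitrophenyl-α-D-glucopyranoside at 405 nm. IC50 was defined as the concentration giving 50% inhibition under assay conditions. Acarbose was tested in the same assay, and the ratio was taken as acarbose IC50 over compound IC50.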

[3] = target: Alpha-glucosidase MAL12 (Saccharomyces cerevisiae S288c) (UniProt P53341); assay: Ratio of acarbose IC50 to compound IC50 for yeast alpha-glucosidase MAL12; outline: as §1
[4] = system: Rattus norvegicus; assay: Hypoglycemic activity in maltose-fed Wistar rat assessed as reduction in postprandial blood glucose level at 50 mg/kg, po administered 5 mins before maltose challenge measured after 30 mins of maltose infusion
[5] = system: Rattus norvegicus; assay: Hypoglycemic activity in maltose-fed Wistar rat assessed as reduction in postprandial blood glucose level at 50 mg/kg, po administered 5 mins before maltose challenge measured after 60 mins of maltose infusion

| SMILES | inhibition [1] [%] | IC50 [2] [µM] | Ratio IC50 [3] | Activity [4] | Activity [5] |
| --- | --- | --- | --- | --- | --- |
| CO[C@@H]1O[C@H](Cn2cc(COC3CCCCO3)nn2)[C@H]2OC(C)(C)O[C@@H]12 (some centres not stated) | 79.5 | 24.7 |  |  |  |
| CCCc1cn(C[C@H]2O[C@@H](OC)[C@@H]3OC(C)(C)O[C@@H]32)nn1 | 44.9 |  |  |  |  |
| CCOC(=O)c1cn(C[C@H]2O[C@@H](OC)[C@@H]3OC(C)(C)O[C@@H]32)nn1 | 98 | 15.1 |  |  |  |
| CCC(C)(O)c1cn(C[C@H]2O[C@@H](OC)[C@@H]3OC(C)(C)O[C@@H]32)nn1 (some centres not stated) | 41.1 |  |  |  |  |
| CO[C@@H]1O[C@H](Cn2cc(COc3ccccc3)nn2)[C@H]2OC(C)(C)O[C@@H]12 | 98.4 | 5.7 | 20 | Active | Active |
| CC1(C)O[C@H]2O[C@H]([C@H]3COC(C)(C)O3)[C@@H](n3cc(-c4ccccc4)nn3)[C@H]2O1 | 73.1 |  |  |  |  |
| CO[C@@H]1O[C@H](Cn2cc(C(C)(C)O)nn2)[C@H]2OC(C)(C)O[C@@H]12 | 60.2 |  |  |  |  |
| C[C@H]1O[C@H](O[C@H]2[C@H](O)[C@@H](O)[C@@H](O[C@H]3[C@H](O)[C@@H](O)C(O)O[C@@H]3CO)O[C@@H]2CO)[C@H](O)[C@@H](O)[C@@H]1N[C@H]1C=C(CO)[C@@H](O)[C@H](O)[C@H]1O (some centres not stated) | 48.1 |  |  | Active | Active |
| CO[C@@H]1O[C@H](Cn2cc(CCCCl)nn2)[C@H]2OC(C)(C)O[C@@H]12 | 99.5 |  |  |  |  |

The next lines start with results.

| inhibition [1] [%] | IC50 [2] [µM] | Ratio IC50 [3] | SMILES | Activity [4] | Activity [5] |
| --- | --- | --- | --- | --- | --- |
| 98.5 | 5.2 | 20 | CO[C@@H]1O[C@H](Cn2cc(C3(O)CCCCC3)nn2)[C@H]2OC(C)(C)O[C@@H]12 |  |  |
| 99.4 |  |  | CC1(C)O[C@H]2[C@@H](O1)[C@@H](Cn1cc(-c3ccccc3)nn1)O[C@@H]1OC(C)(C)O[C@@H]12 |  |  |
| 94.4 | 14.9 |  | CO[C@@H]1O[C@H](Cn2cc(-c3ccccc3)nn2)[C@H]2OC(C)(C)O[C@@H]12 | Active | Active |
| 98.1 | 3.8 | 25 | CO[C@@H]1O[C@H](Cn2cc(C3=CCCCC3)nn2)[C@H]2OC(C)(C)O[C@@H]12 |  |  |
| 33.3 |  |  | CC1(C)O[C@H]2O[C@H](Cn3cc(C4=CCCCC4)nn3)[C@H](O)[C@H]2O1 |  |  |
| 46.5 |  |  | CO[C@@H]1O[C@H](Cn2cc(CO)nn2)[C@H]2OC(C)(C)O[C@@H]12 |  |  |
| 68.8 |  |  | CC1(C)O[C@H]2O[C@H](Cn3cc(CO)nn3)[C@H](O)[C@H]2O1 |  |  |
| 87.9 |  |  | CC1(C)O[C@H]2O[C@H](Cn3cc(-c4ccccc4)nn3)[C@H](O)[C@H]2O1 |  |  |
